Assay results reported in ChEMBL document CHEMBL3421596, “A facile synthesis and microtubule-destabilizing properties of 4-(1H-benzo[d]imidazol-2-yl)-furazan-3-amines” (Eur J Med Chem, 2015).
The source made the active and inactive calls. The rule behind the calls is not given here.

Assays:
[1] = Cytotoxicity against human NCI60 cells assessed as cell growth at 10 uM; assay type: functional; conditions: read-out: Activity
In short: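 NCI60 panel screened by the NCI Developmental Therapeutics Program at a single 10 µM concentration; mean cell growth percent reported.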

[2] = Cytotoxicity against human NCI60 cells; assay type: functional
Paracentrotus lividus [3] = assay: Antiproliferative activity in sea urchin embryo assessed as antimitotic activity by measuring cleavage alteration exposed for 8 to 20 mins after fertilization and 45 to 55 mins before first mitotic cycle completion measured 2.5 to […] after fertilization; assay type: functional
Paracentrotus lividus [4] = assay: Antiproliferative activity in sea urchin embryo assessed as destabilization of microtubule by measuring embryo spinning after 15 mins to 20 hrs; assay type: functional
Paracentrotus lividus [5] = assay: Antiproliferative activity in sea urchin embryo assessed as antimitotic activity by measuring cleavage arrest exposed for 8 to 20 mins after fertilization and 45 to 55 mins before first mitotic cycle completion measured 2.5 to […] after fertilization; assay type: functional
Tubulin = Tubulin (Bos taurus, UniProt Q6B856+Q862L2+Q862F3); assay: Inhibition of bovine tubulin polymerization by turbidity assay; assay type: protein assay
[6] = Cytotoxicity against human NCI-ADR-RES cells; assay type: functional
MDA-MB-435 = assay: Cytotoxicity against human MDA-MB-435 cells; assay type: functional
[7] = Cytotoxicity against human OVCAR8 cells; assay type: functional
SF-539 = assay: Cytotoxicity against human SF539 cells; assay type: functional
RXF 393 = assay: Cytotoxicity against human RXF393 cells; assay type: functional
[8] = Cytotoxicity against human OVCAR3 cells; assay type: functional
Paracentrotus lividus [9] = assay: Antiproliferative activity in sea urchin embryo assessed as destabilization of microtubule by tuberculate eggs after 15 mins to 20 hrs; assay type: functional, organism-based

SMILES | growth at 10 µM [1] | EC (Paracentrotus lividus [3]) | EC (Paracentrotus lividus [4]) | EC (Paracentrotus lividus [5]) | further results
Nc1nonc1-c1nc2ccccc2n1Cc1ccncc1 | 97% | – | – | – | –
Cc1ccc(NC(=O)Cn2c(-c3nonc3NC(=O)c3ccc(F)cc3)nc3ccccc32)cc1F | 71.8% | – | – | – | –
Cn1c(-c2nonc2NC(=O)c2ccc(F)cc2)nc2ccccc21 | 99.5% | – | – | – | –
N#CCCNc1nonc1-c1nc2ccccc2n1CC(=O)c1ccc(N)cc1 [AVANBULIN] | – | – | – | – | GI50 [2]: 0.0065 µM
Nc1nonc1-c1nc2ccccc2n1Cc1nnn[nH]1 | 103% | >4 µM | >4 µM | >4 µM | –
Nc1nonc1-c1nc2ccccc2n1CCO | 102% | – | – | – | –
COc1ccc(Cn2c(-c3nonc3NC(C)=O)nc3ccccc32)cc1 | 85% | >4 µM | >4 µM | >4 µM | –
Nc1nc(N)nc(Cn2c(-c3nonc3N)nc3ccccc32)n1 | 102% | >4 µM | >4 µM | >4 µM | –
Nc1nonc1-c1nc2cc3ccccc3cc2[nH]1 | – | 0.5 µM | >4 µM | 4 µM | –
N#Cc1ccc(Cn2c(-c3nonc3N)nc3ccccc32)cc1 | 79.8% | 4 µM | >4 µM | >4 µM | –
CC(C)(C)c1ccc(Cn2c(-c3nonc3N)nc3ccccc32)cc1 | 67.4% | >4 µM | >4 µM | >4 µM | –
COc1ccc(Cn2c(-c3nonc3N)nc3cc(C(F)(F)F)ccc32)cc1 | 81.1% | >4 µM | >4 µM | >4 µM | –
Nc1nonc1-c1nc2ccccc2n1Cc1cccc2ccccc12 | – | – | – | – | IC50 (Tubulin): 7.03 µM
C=CCn1c(-c2nonc2NC(C)=O)nc2ccccc21 | 96.5% | >4 µM | >4 µM | >4 µM | –
Nc1nonc1-c1nc2ccccc2n1CC(=O)Nc1ccc(F)c(Cl)c1 | 70.5% | 2 µM | >4 µM | >4 µM | –
CCC(=O)Nc1nonc1-c1nc2ccccc2n1Cc1ccc(F)cc1Cl | 64.5% | >4 µM | >4 µM | >4 µM | –
N#CCn1c(-c2nonc2N)nc2ccccc21 | 102% | >4 µM | >4 µM | >4 µM | –
COc1ccc2[nH]c(-c3nonc3N)nc2c1 | 101% | 0.5 µM | >5 µM | >4 µM | –
Cc1cccc(C)c1NC(=O)Cn1c(-c2nonc2N)nc2ccccc21 | 90.2% | >4 µM | >4 µM | >4 µM | –

SMILES | growth at 10 µM [1] | EC (Paracentrotus lividus [3]) | EC (Paracentrotus lividus [4]) | EC (Paracentrotus lividus [5]) | further results
Nc1nonc1-c1nc2ccccc2[nH]1 | 103% | 2 µM | >4 µM | >4 µM | –
COc1ccc2[nH]c(-c3nonc3-n3cccc3)nc2c1 | 104% | 2 µM | >4 µM | >4 µM | –
Nc1nonc1-c1nc2cc(Cl)ccc2[nH]1 | 97.1% | 2 µM | >5 µM | >4 µM | –
Nc1nonc1-c1nc2ccccc2n1Cc1cccc(Br)c1 | – | – | – | – | IC50 (Tubulin): 2.04 µM
COc1ccc(NC(=O)Cn2c(-c3nonc3N)nc3ccccc32)cc1Cl | 100% | >4 µM | >4 µM | >4 µM | –
CC(=O)Nc1nonc1-c1nc2ccccc2n1Cc1ccc(Cl)cc1Cl | 76.7% | – | – | – | –
C#CCn1c(-c2nonc2N)nc2ccccc21 | 99.6% | >4 µM | >4 µM | >4 µM | –
N#Cc1ccc2[nH]c(-c3nonc3N)nc2c1 | 107% | >4 µM | >4 µM | >4 µM | –
CC[C@]1(O)C[C@@H]2CN(CCc3c([nH]c4ccccc34)[C@@](C(=O)OC)(c3cc4c(cc3OC)N(C)[C@H]3[C@@](O)(C(=O)OC)[C@H](OC(C)=O)[C@]5(CC)C=CCN6CC[C@]43[C@@H]65)C2)C1 [VINBLASTINE] | – | 0.1 µM | 2 µM | 0.2 µM | TGI [6]: 0.79 µM; GI50 ([6]; read-out: GI50): 0.1 µM; TGI (MDA-MB-435): 0.00025 µM; GI50 (MDA-MB-435; read-out: GI50): 0.00025 µM; CC50 (MDA-MB-435; read-out: LC50 (the source's name)): 0.001 µM; TGI ([7]; OVCAR-8): 0.32 µM; GI50 ([7]; OVCAR-8, read-out: GI50): 0.0016 µM; CC50 ([7]; OVCAR-8, read-out: LC50 (the source's name)): 2 µM; TGI (SF-539): 0.0025 µM; GI50 (SF-539; read-out: GI50): 0.0006 µM; GI50 [2]: 0.00137 µM; TGI (RXF 393): 0.05 µM; GI50 (RXF 393; read-out: GI50): 0.001 µM; TGI ([8]; OVCAR-3): 0.0016 µM; GI50 ([8]; OVCAR-3, read-out: GI50): 0.0003 µM; CC50 ([8]; OVCAR-3, read-out: LC50 (the source's name)): 0.5 µM; Activity (Paracentrotus lividus [9]): Active
CN(C)c1nc(N)nc(Cn2c(-c3nonc3N)nc3ccccc32)n1 | 80.8% | 2 µM | >4 µM | >4 µM | –
COc1cccc(Cn2c(-c3nonc3NC(C)=O)nc3ccccc32)c1 | – | 1 µM | >4 µM | >4 µM | GI50 [2]: 3.98 µM
Nc1nonc1-c1nc2ccccc2n1Cc1ccc(Cl)cc1 | 85% | >4 µM | >4 µM | >4 µM | –
CC(=O)Nc1nonc1-c1nc2ccccc2n1Cc1ccccn1 | 104% | >4 µM | >4 µM | >4 µM | –
CC(=O)Nc1nonc1-c1nc2ccccc2n1Cc1ccc(C#N)cc1 | 94.1% | >4 µM | >4 µM | >4 µM | –
Nc1nonc1-c1nc2ccccc2n1Cc1c(F)cccc1Cl | 91.9% | >4 µM | >4 µM | >4 µM | –
Nc1nonc1-c1nc2c(Cl)cccc2[nH]1 | 99.8% | 1 µM | >4 µM | >4 µM | –
Cc1cc(C)cc(NC(=O)Cn2c(-c3nonc3N)nc3ccccc32)c1 | 109% | >4 µM | >4 µM | >4 µM | –
Nc1nonc1-c1nc2cc(F)ccc2[nH]1 | 97.8% | 2 µM | >5 µM | >4 µM | –
Nc1nonc1-c1nc2ccccc2n1CC(=O)Nc1ccc2c(c1)COC2=O | 80.8% | 2 µM | >4 µM | 4 µM | –

SMILES | growth at 10 µM [1] | EC (Paracentrotus lividus [3]) | EC (Paracentrotus lividus [4]) | EC (Paracentrotus lividus [5]) | further results
O=C(Nc1nonc1-c1nc2ccccc2n1Cc1ccncc1)c1ccncc1 | 97.1% | >4 µM | >4 µM | >4 µM | –
CC(=O)Nc1nonc1-c1nc2ccccc2n1Cc1cccc(C(F)(F)F)c1 | 82.2% | >4 µM | >4 µM | >4 µM | –
Nc1nonc1-c1nc2ccccc2n1CC(=O)NCc1ccc(F)cc1 | 102% | 4 µM | >4 µM | >4 µM | –
Nc1nonc1-c1nc2ccccc2n1Cc1cccc(F)c1 | – | 0.5 µM | >4 µM | >4 µM | IC50 (Tubulin): 7.9 µM
Nc1nonc1-c1nc2ccccc2n1CC(=O)Nc1ccc(OC(F)(F)F)cc1 | 105% | 4 µM | >4 µM | >4 µM | –
Nc1nc(Cn2c(-c3nonc3N)nc3ccccc32)nc(N2CCCCC2)n1 | 87.7% | 4 µM | >4 µM | >4 µM | –
CC(=O)Nc1nonc1-c1nc2ccccc2n1Cc1ccncc1 | 101% | >4 µM | >5 µM | >4 µM | –
Nc1nonc1-c1nc2ccccc2n1Cc1cc2c(cc1Br)OCO2 | 86.1% | >4 µM | >4 µM | >4 µM | –
Nc1nonc1-c1nc2ccccc2n1Cc1ccccn1 | 89.3% | 2 µM | >4 µM | >4 µM | –
c1ccc2[nH]c(-c3nonc3-n3cccc3)nc2c1 | 104% | >4 µM | >4 µM | >4 µM | –
CC(=O)Nc1nonc1-c1nc2ccccc2n1Cc1ccc(C(C)(C)C)cc1 | 73.5% | – | – | – | –
Nc1nonc1-c1nc2ccccc2n1CC(=O)Nc1ccccc1Cl | – | – | – | – | IC50 (Tubulin): 7.36 µM
Nc1nonc1-c1nc2ccccc2n1Cc1cccc(C(F)(F)F)c1 | – | – | – | – | IC50 (Tubulin): 13.27 µM
CCOc1ccc(Cn2c(-c3nonc3N)nc3ccccc32)cc1OCC | 81% | >4 µM | >4 µM | >4 µM | –
COc1cc2c(c(OC)c1OC)-c1ccc(OC)c(=O)cc1[C@@H](NC(C)=O)CC2 [COLCHICINE] | – | 50 µM | 50 µM | 100 µM | GI50 [2]: 0.132 µM; Activity (Paracentrotus lividus [9]): Active
Nc1nonc1-c1nc2ccccc2n1Cc1cc2c(cc1Cl)OCO2 | 88.3% | >4 µM | >4 µM | >4 µM | –
Cc1ccc(Cn2c(-c3nonc3N)nc3ccccc32)cc1 | 70.4% | – | – | – | –
Nc1nonc1-c1nc2ccccc2n1Cc1ccc(F)cc1 | – | 2 µM | >4 µM | >4 µM | GI50 [2]: 8.91 µM
